The values below come from ChEMBL document CHEMBL1127482 (J Med Chem, 1994).

Usually IC50 stands for the concentration that inhibits the measured activity by half. Low values mean higher potency, high ones lower potency.

*1 amine or outer side, *2 acyl side, *3 side chain or, on linkers, in order; H or OH if unused. Where a SMILES comes first, the peptide text is derived from it. Bridges are numbered along the chain shown (N, C = ends). X1 = O=C(CC1(S[*:2])CCCCC1)[*:1]

The species named for one assay is Homo sapiens. Nature of the assay: Inhibition of 10 uM ADP induced platelet aggregation in human platelet rich citreated plasma (PRP). Format: functional. The gist of the method: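 Aggregation is read as the increase in light transmission in an aggregometer, with platelets used within 3 h of collection. IC50 comes from regression of dose-response curves for inhibition of maximal aggregation, adjusted against a standard run in each experiment.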

For assay [1], the target named is Integrin alpha-IIb/beta-3 (Homo sapiens, UniProt P05106+P08514). Nature of the assay: Binding affinity against integrin alpha 2b-beta 3 in enzyme linked immunosorbent assay (ELISA). Format: protein-complex assay. The gist of the method: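 Purified human platelet αIIbβ3 (from outdated platelets, octyl glucoside extract) in TBS with 20 mM octyl glucoside, 2 mM MgCl2 and 2 mM CaCl2 binds to plate-coated human fibrinogen (10 µg/mL in TBS) with 10-fold serial peptide dilutions for 3 h at room temperature. Bound receptor is detected with rabbit anti-αIIbβ3, then HRP anti-rabbit IgG, with o-phenylenediamine/H2O2 at pH 5.0. IC50 is reported.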
(In general: An ELISA detects its analyte on a solid surface through an enzyme-linked reagent.)

The next assay concerns the target Integrin alpha-5/beta-1 (Homo sapiens, UniProt P05556+P08648). Nature of the assay: Binding affinity against integrin alpha5-beta1 in enzyme linked immunosorbent assay (ELISA). The format is protein-complex assay.
For the next assay, the target named is Integrin alpha-V/beta-5 (Homo sapiens, UniProt P06756+P18084). Nature of the assay: Binding affinity against integrin alpha V-beta5 in enzyme linked immunosorbent assay (ELISA). Format: protein-complex assay. The gist of the method:
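It is added to wells coated with human vitronectin in 0.1 M carbonate, pH 9.6, with 10-fold serial peptide dilutions for 3 h at room temperature. Detection uses rabbit anti-VnR, HRP anti-rabbit IgG and o-phenylenediamine/H2O2.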

The species named for another assay is Canis familiaris. Nature of the assay: Effect of compound on template bleeding time in dogs. The format is functional, Canis lupus familiaris.

Chain of Integrin alpha-5/beta-1 (P05556 21-798 limits assumed): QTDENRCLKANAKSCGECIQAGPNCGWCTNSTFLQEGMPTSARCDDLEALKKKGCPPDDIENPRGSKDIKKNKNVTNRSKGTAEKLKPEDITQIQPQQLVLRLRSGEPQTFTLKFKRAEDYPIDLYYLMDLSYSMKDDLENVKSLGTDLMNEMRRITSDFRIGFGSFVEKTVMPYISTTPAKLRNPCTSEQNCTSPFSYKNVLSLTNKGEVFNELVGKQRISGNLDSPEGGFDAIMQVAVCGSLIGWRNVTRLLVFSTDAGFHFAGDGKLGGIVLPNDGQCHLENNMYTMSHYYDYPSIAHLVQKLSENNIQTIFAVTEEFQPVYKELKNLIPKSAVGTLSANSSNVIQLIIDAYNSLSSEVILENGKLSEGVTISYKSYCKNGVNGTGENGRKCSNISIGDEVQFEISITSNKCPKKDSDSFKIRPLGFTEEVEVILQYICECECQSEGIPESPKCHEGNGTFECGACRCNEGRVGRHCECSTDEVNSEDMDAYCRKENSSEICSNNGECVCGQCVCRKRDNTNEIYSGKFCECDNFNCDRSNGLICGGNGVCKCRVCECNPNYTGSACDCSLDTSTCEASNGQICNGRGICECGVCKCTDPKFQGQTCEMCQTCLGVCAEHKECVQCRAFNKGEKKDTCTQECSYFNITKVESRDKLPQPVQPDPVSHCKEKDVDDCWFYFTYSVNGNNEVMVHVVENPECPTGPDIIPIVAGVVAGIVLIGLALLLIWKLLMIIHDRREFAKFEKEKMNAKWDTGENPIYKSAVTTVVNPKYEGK
Chain of Integrin alpha-5/beta-1 (P08648 42-894 limits assumed): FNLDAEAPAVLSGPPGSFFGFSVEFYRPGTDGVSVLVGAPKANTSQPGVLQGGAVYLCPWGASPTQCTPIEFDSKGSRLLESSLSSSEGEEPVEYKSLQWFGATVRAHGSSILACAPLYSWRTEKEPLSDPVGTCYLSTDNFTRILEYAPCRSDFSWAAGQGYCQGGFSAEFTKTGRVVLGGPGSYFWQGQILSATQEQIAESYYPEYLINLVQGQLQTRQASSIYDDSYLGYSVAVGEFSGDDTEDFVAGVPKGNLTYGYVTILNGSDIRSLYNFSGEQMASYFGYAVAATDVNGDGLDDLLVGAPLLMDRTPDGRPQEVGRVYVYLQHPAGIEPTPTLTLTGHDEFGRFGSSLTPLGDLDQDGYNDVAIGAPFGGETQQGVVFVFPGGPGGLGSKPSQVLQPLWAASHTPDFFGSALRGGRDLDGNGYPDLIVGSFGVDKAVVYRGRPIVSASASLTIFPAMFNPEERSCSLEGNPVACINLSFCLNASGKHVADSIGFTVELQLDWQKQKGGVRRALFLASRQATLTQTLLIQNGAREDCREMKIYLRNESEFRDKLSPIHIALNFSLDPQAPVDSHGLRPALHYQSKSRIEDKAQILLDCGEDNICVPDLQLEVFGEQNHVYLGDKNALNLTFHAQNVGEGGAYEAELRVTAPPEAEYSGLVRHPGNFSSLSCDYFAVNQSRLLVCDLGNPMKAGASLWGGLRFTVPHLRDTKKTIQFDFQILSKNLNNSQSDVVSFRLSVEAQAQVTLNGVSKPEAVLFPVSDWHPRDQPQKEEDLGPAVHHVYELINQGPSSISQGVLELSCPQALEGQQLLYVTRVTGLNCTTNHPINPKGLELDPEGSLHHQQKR
Chain of Integrin alpha-5/beta-1 (P08648 895-1049 limits assumed): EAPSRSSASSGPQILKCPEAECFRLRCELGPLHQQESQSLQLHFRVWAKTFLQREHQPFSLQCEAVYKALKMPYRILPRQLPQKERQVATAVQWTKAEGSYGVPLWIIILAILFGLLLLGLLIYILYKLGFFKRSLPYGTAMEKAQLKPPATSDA
Chain of Integrin alpha-IIb/beta-3 (P05106 27-788 limits assumed): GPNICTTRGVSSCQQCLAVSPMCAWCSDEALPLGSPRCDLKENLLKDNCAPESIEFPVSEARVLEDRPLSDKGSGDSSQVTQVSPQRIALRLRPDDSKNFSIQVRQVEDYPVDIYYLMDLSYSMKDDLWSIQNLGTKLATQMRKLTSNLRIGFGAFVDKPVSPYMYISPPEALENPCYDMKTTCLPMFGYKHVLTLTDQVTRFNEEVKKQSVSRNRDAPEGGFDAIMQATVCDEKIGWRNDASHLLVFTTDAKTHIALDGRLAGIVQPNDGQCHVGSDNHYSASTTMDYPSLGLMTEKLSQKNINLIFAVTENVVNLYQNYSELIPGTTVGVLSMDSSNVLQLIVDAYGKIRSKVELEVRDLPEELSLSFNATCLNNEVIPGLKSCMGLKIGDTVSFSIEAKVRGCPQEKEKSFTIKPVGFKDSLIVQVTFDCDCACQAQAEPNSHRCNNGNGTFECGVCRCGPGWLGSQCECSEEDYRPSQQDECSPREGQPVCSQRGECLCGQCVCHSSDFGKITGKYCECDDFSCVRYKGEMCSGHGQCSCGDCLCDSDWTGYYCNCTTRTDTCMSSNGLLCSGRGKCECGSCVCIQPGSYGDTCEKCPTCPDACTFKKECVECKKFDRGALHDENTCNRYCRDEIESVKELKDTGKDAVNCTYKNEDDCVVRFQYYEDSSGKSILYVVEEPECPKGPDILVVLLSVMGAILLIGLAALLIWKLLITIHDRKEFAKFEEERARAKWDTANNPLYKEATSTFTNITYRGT
Chain of Integrin alpha-IIb/beta-3 (P08514 32-887 limits assumed): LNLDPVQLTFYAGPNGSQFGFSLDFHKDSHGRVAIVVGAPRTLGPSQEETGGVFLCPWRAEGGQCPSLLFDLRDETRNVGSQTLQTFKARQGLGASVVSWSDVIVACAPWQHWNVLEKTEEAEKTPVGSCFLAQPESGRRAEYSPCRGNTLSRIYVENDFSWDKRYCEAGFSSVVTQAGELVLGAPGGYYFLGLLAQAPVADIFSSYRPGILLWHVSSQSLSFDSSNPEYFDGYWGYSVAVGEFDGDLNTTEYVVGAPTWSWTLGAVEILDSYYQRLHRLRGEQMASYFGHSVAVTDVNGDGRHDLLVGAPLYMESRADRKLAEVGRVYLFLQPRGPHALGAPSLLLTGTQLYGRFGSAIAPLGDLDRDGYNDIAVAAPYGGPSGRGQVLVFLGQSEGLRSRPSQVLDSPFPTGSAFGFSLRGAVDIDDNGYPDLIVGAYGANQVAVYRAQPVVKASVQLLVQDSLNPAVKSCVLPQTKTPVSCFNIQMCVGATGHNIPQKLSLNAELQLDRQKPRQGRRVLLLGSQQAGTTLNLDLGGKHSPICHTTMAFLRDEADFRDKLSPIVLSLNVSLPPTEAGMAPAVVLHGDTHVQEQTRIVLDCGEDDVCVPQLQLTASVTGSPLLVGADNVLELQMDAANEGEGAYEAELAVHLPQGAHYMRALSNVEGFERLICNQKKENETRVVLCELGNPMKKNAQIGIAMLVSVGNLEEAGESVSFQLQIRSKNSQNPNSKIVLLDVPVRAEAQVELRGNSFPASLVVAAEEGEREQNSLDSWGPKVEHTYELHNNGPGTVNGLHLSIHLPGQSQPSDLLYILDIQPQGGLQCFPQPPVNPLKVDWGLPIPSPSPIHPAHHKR
Chain of Integrin alpha-IIb/beta-3 (P08514 891-1039 limits assumed): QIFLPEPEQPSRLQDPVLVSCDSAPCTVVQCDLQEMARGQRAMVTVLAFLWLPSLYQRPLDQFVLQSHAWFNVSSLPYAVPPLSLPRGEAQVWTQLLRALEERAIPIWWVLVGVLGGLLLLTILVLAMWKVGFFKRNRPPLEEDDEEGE

Regarding `CCCCOc1ccc(C[C@@H]2NC(=O)[C@H](CC(=O)O)NC(=O)CNC(=O)[C@H](CCCNC(=N)N)NC(=O)[C@H](Cc3c[nH]cn3)NC(=O)CNC(=O)[C@@H](NC(=O)[C@@H](N)CCCNC(=N)N)C3(CCCCC3)SSC[C@@H](C(=O)N[C@@H](CCCNC(=N)N)C(=O)O)NC(=O)[C@H](CCCNC(=N)N)NC2=O)cc1`, the IC50 in the assay filed under Homo sapiens is 0.35 µM; in assay [1], 0.03 µM.

As to `N=C(N)NCCC[C@H](NC(=O)[C@@H]1CSSC2(CCCCC2)[C@H](NC(=O)[C@@H](N)CCCNC(=N)N)C(=O)NCC(=O)N[C@@H](Cc2c[nH]cn2)C(=O)N[C@@H](CCCNC(=N)N)C(=O)NCC(=O)N[C@@H](CC(=O)O)C(=O)N[C@@H](Cc2ccc(Cl)cc2)C(=O)N[C@@H](CCCNC(=N)N)C(=O)N1)C(=O)O`, the results for the IC50 in the assay filed under Homo sapiens, at Integrin alpha-5/beta-1 and on Integrin alpha-V/beta-5 were 0.73 µM, 0.87 µM and 15.3 µM, respectively.

As for `N=C(N)NCCC[C@H](NC(=O)[C@@H]1CSSC2(CCCCC2)[C@H](NC(=O)[C@@H](N)CCCNC(=N)N)C(=O)NCC(=O)N[C@@H](Cc2c[nH]cn2)C(=O)N[C@@H](CCCNC(=N)N)C(=O)NCC(=O)N[C@@H](CC(=O)O)C(=O)N[C@@H](Cc2ccc(I)cc2)C(=O)N[C@@H](CCCNC(=N)N)C(=O)N1)C(=O)O`, the results for the IC50 (on Integrin alpha-5/beta-1; on Integrin alpha-V/beta-5; in assay [1]) were 4.19 µM, 4.03 µM and 0.01 µM, respectively.

With `NC(N)=NCCC[C@H](NC(=O)[C@@H]1CSSC2(CCCCC2)[C@H](NC(=O)[C@@H](N)CCCN=C(N)N)C(=O)NCC(=O)N[C@@H](Cc2c[nH]cn2)C(=O)N[C@@H](CCCN=C(N)N)C(=O)NCC(=O)N[C@@H](CC(=O)O)C(=O)N[C@@H](Cc2ccccc2)C(=O)N[C@@H](CCCN=C(N)N)C(=O)N1)C(=O)O`, the IC50 in the assay filed under Homo sapiens amounted to 0.62 µM; in assay [1], 0.04 µM.

On to `COc1ccc(C[C@@H]2NC(=O)[C@H](CC(=O)O)NC(=O)CNC(=O)[C@H](CCCNC(=N)N)NC(=O)[C@H](Cc3c[nH]cn3)NC(=O)CNC(=O)[C@@H](NC(=O)[C@@H](N)CCCNC(=N)N)C3(CCCCC3)SSC[C@@H](C(=O)N[C@@H](CCCNC(=N)N)C(=O)O)NC(=O)[C@H](CCCNC(=N)N)NC2=O)cc1`, for which the IC50 on Integrin alpha-5/beta-1 was 0.98 µM; on Integrin alpha-V/beta-5, 1.05 µM; in assay [1] it was 0.02 µM.

For the compound `COc1ccc(C[C@@H]2NC(=O)[C@H](CC(=O)O)NC(=O)CNC(=O)[C@H](CCCN=C(N)N)NC(=O)[C@H](Cc3c[nH]cn3)NC(=O)[C@H](CCCN=C(N)N)NC(=O)[C@@H](NC(=O)[C@@H](N)CCCN=C(N)N)C3(CCCCC3)SSC[C@@H](C(=O)N[C@@H](CCCN=C(N)N)C(=O)O)NC(=O)[C@H](CCCN=C(N)N)NC2=O)cc1`, the half-maximal inhibitory concentration (IC50) came out at 0.44 µM in the assay filed under Homo sapiens and 0.07 µM in assay [1].

Turning to `CC(C)C[C@@H]1NC(=O)[C@H](CC(=O)O)NC(=O)CNC(=O)[C@H](CCCNC(=N)N)NC(=O)[C@H](Cc2c[nH]cn2)NC(=O)CNC(=O)[C@@H](NC(=O)[C@@H](N)CCCNC(=N)N)C2(CCCC2)SSC[C@@H](C(=O)N[C@@H](CCCNC(=N)N)C(=O)O)NC(=O)[C@H](CCCNC(=N)N)NC1=O`, the IC50 in the assay filed under Homo sapiens is 4.1 µM; on Integrin alpha-V/beta-5, 0.34 µM; in assay [1], 0.03 µM.

Consider `CCOc1ccc(C[C@@H]2NC(=O)[C@H](CC(=O)O)NC(=O)CNC(=O)[C@H](CCCN=C(N)N)NC(=O)[C@@H]3CCCN3C(=O)[C@H](CC(N)=O)NC(=O)[C@@H](NC(C)=O)CSSC[C@@H](C(N)=O)NC(=O)[C@H](CCCN=C(N)N)NC2=O)cc1`, for which the IC50 in the assay listed under Homo sapiens is 0.22 µM; on Integrin alpha-5/beta-1 it was 10 µM; on Integrin alpha-V/beta-5, 8.4 µM; in assay [1] it was 0.004 µM.

On to `CC(=O)N[C@H]1CSSC[C@@H](C(N)=O)NC(=O)[C@H](CCCN=C(N)N)NC(=O)[C@H](Cc2ccc([N+](=O)[O-])cc2)NC(=O)[C@H](CC(=O)O)NC(=O)CNC(=O)[C@H](CCCN=C(N)N)NC(=O)[C@@H]2CCCN2C(=O)[C@H](CC(N)=O)NC1=O`, for which the values for the IC50 (in the assay listed under Homo sapiens; on Integrin alpha-V/beta-5; in assay [1]) were 0.84 µM, 4.8 µM and 0.017 µM, respectively.

Regarding `NC(N)=NCCC[C@H](NC(=O)[C@@H]1CSSC2(CCCCC2)[C@H](NC(=O)[C@@H](N)CCCN=C(N)N)C(=O)NCC(=O)N[C@@H](Cc2c[nH]cn2)C(=O)N[C@@H](CCCN=C(N)N)C(=O)NCC(=O)N[C@@H](CC(=O)O)C(=O)N[C@@H](Cc2ccc3ccccc3c2)C(=O)N[C@@H](CCCN=C(N)N)C(=O)N1)C(=O)O`, the IC50 in the assay listed under Homo sapiens is 0.44 µM; at Integrin alpha-5/beta-1 it was 7.72 µM; in assay [1], 0.07 µM.

Regarding `NC(N)=NCCC[C@H](NC(=O)[C@@H]1CSSC2(CCCCC2)[C@H](NC(=O)[C@@H](N)CCCN=C(N)N)C(=O)NCC(=O)N[C@@H](Cc2c[nH]cn2)C(=O)N[C@@H](CCCN=C(N)N)C(=O)NCC(=O)N[C@@H](CC(=O)O)C(=O)N[C@@H](c2ccccc2)C(=O)N[C@@H](CCCN=C(N)N)C(=O)N1)C(=O)O`, the half-maximal inhibitory concentration (IC50) in the assay filed under Homo sapiens was found to be 0.68 µM; in assay [1] it was 0.02 µM.

In the case of `CC(C)C[C@@H]1NC(=O)[C@H](CC(=O)O)NC(=O)CNC(=O)[C@H](CCCNC(=N)N)NC(=O)[C@H](Cc2c[nH]cn2)NC(=O)CNC(=O)[C@@H](NC(=O)[C@@H](N)CCCNC(=N)N)C(C)(C)SSC[C@@H](C(=O)N[C@@H](CCCNC(=N)N)C(=O)O)NC(=O)[C@H](CCCNC(=N)N)NC1=O`, the IC50 turned out to be 9.6 µM in the assay filed under Homo sapiens, 4.93 µM at Integrin alpha-V/beta-5 and 0.04 µM in assay [1].

With `CC(C)C[C@@H]1NC(=O)[C@H](CC(=O)O)NC(=O)CNC(=O)[C@H](CCCNC(=N)N)NC(=O)[C@H](Cc2c[nH]cn2)NC(=O)CNC(=O)[C@@H](NC(=O)[C@@H](N)CCCNC(=N)N)C2(CCCCC2)SSC[C@@H](C(=O)N[C@@H](CCCNC(=N)N)C(=O)O)NC(=O)[C@H](CCCNC(=N)N)NC1=O`, the IC50 in the assay listed under Homo sapiens is 3 µM; at Integrin alpha-V/beta-5 it was 1.58 µM; in assay [1], 0.4 µM.

As to `CC[C@H](C)[C@@H]1NC(=O)[C@@H](NC(C)=O)CSSC[C@@H](C(N)=O)NC(=O)[C@H](CCCN=C(N)N)NC(=O)[C@H](Cc2ccc([N+](=O)[O-])cc2)NC(=O)[C@H](CC(=O)O)NC(=O)CNC(=O)[C@H](CCCN=C(N)N)NC(=O)[C@@H]2CCCN2C1=O`, the IC50 is 0.21 µM in the assay filed under Homo sapiens, 1.2 µM at Integrin alpha-5/beta-1, 4.3 µM on Integrin alpha-V/beta-5 and 0.43 µM in assay [1].

Take `CCCCOc1ccc(C[C@@H]2NC(=O)[C@H](CC(=O)O)NC(=O)CNC(=O)[C@H](CCCNC(=N)N)NC(=O)[C@@H]3CCCN3C(=O)[C@H]([C@@H](C)CC)NC(=O)[C@@H](NC(C)=O)CSSC[C@@H](C(N)=O)NC(=O)[C@H](CCCNC(=N)N)NC2=O)cc1`: the concentration for half-maximal inhibition (IC50) is 6 µM on Integrin alpha-5/beta-1, above 10 µM on Integrin alpha-V/beta-5 and 0.016 µM in assay [1].

As for `COc1ccc(C[C@@H]2NC(=O)[C@H](CC(=O)O)NC(=O)CNC(=O)[C@H](CCCCN)NC(=O)[C@@H]3CCCN3C(=O)[C@H](CC(N)=O)NC(=O)[C@@H](NC(C)=O)CSSC[C@@H](C(N)=O)NC(=O)[C@H](CCCN=C(N)N)NC2=O)cc1`, the Bleeding time in the assay filed under Canis familiaris was 3.5 min.

Consider `CC(C)C[C@@H]1NC(=O)[C@H](CC(=O)O)NC(=O)CNC(=O)[C@H](CCCNC(=N)N)NC(=O)[C@H](Cc2c[nH]cn2)NC(=O)CNC(=O)[C@H](NC(=O)[C@@H](N)CCCNC(=N)N)C(C)(C)SSC[C@@H](C(=O)N[C@@H](CCCNC(=N)N)C(=O)O)NC(=O)[C@H](CCCNC(=N)N)NC1=O`, for which the IC50 in the assay filed under Homo sapiens was determined as 4.1 µM; on Integrin alpha-V/beta-5 it was 10 µM; in assay [1], 0.15 µM.

Consider `CC[C@H](C)[C@@H]1NC(=O)[C@H](NC(C)=O)C(C)(C)SSC[C@@H](C(N)=O)NC(=O)[C@H](CCCNC(=N)N)NC(=O)[C@H](Cc2ccc(OC)cc2)NC(=O)[C@H](CC(=O)O)NC(=O)CNC(=O)[C@H](CCCNC(=N)N)NC(=O)[C@@H]2CCCN2C1=O`, for which the results for the IC50 (in the assay listed under Homo sapiens; in assay [1]) were 0.28 µM and 0.002 µM, respectively.

In the case of `CC[C@H](C)[C@@H]1NC(=O)[C@@H](NC(C)=O)CSSC[C@@H](C(N)=O)NC(=O)[C@H](CCCN=C(N)N)NC(=O)[C@H](Cc2ccccc2)NC(=O)[C@H](CC(=O)O)NC(=O)CNC(=O)[C@H](CCCN=C(N)N)NC(=O)[C@@H]2CCCN2C1=O` (Ac-CIPRGDFRC-NH2; disulfide 1-9), the concentration for half-maximal inhibition (IC50) in the assay listed under Homo sapiens stood at 0.45 µM; at Integrin alpha-5/beta-1 it was 2.1 µM; on Integrin alpha-V/beta-5, 10 µM; in assay [1] it was 0.014 µM.

In the case of `CC[C@H](C)[C@@H]1NC(=O)[C@@H](NC(C)=O)CSSC[C@@H](C(N)=O)NC(=O)[C@H](CCCNC(=N)N)NC(=O)[C@H](Cc2ccc(O)cc2)NC(=O)[C@H](CC(=O)O)NC(=O)CNC(=O)[C@H](CCCNC(=N)N)NC(=O)[C@@H]2CCCN2C1=O` (Ac-CIPRGDYRC-NH2; disulfide 1-9), the results for the half-maximal inhibitory concentration (IC50) (on Integrin alpha-5/beta-1; on Integrin alpha-V/beta-5; in assay [1]) were 4.5 µM, above 10 µM and 0.003 µM, respectively.

In the case of `CC(C)C[C@@H]1NC(=O)[C@H](CC(=O)O)NC(=O)CNC(=O)[C@H](CCCNC(=N)N)NC(=O)[C@H](Cc2c[nH]cn2)NC(=O)CNC(=O)CC2(CCCCC2)SSC[C@@H](C(=O)N[C@@H](C)C(=O)O)NC(=O)[C@H](CCCNC(=N)N)NC1=O` (GHRGDLRCA-OH; linker N-8 via X1), the half-maximal inhibitory concentration (IC50) in the assay filed under Homo sapiens is 5.9 µM; at Integrin alpha-V/beta-5, 10 µM; in assay [1], 0.02 µM.

In the case of `CC(C)C[C@@H]1NC(=O)[C@H](CC(=O)O)NC(=O)CNC(=O)[C@H](CCCNC(=N)N)NC(=O)[C@H](Cc2c[nH]cn2)NC(=O)CNC(=O)[C@H](NC(=O)CN)C(C)(C)SSC[C@@H](C(=O)N[C@@H](C)C(=O)O)NC(=O)[C@H](CCCNC(=N)N)NC1=O` (stereo in doubt; 2), the 50% inhibitory concentration (IC50) in assay [1] was 0.15 µM. This counts as sub-micromolar.
